Screening results (PubChem BioAssay)
Rows were chosen to be rich in hits. Some 3.5% of all compounds tested hit in one or more screens of this group.
RGS4 act: RGS4 potentiators or activators, primary screen, cell-based, HEK293 M3R inducible RGS4, calcium flux; carbachol calcium flux Fluo4; active compounds read low; B-score at 10 µM; 310,000 tested, 0.92% active; AID 463111, 2010;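 active means B-score of the integrated calcium signal more than 4 SD below the library mean, with starting fluorescence not abnormally high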;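 further: negative B-score means reduced calcium response which marks RGS4 activation or potentiation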
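Material: Inducible-RGS4 HEK293 cells carrying M3 receptor; also added: carbachol at ECmax as muscarinic agonist stimulus; incubation: compound preincubation 20 min at room temperature before agonist; signal: Fluo4-AM (2 µM) calcium-flux fluorescence, kinetic read; measure: integrated calcium ratio converted to B score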
MrgX1 antagonist: antagonists of human MrgX1 receptor, primary screen, HEK293 cells, Fluo-4 calcium flux | Mas-related G-protein coupled receptor member X1 (Homo sapiens), Q96LB2 | BAM8-22 antagonism; active compounds read low | B-score at 10 µM | 310,000 tested, 1.3% active | AID 588676, 2011;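 active means calcium-response B-score plate-corrected more than 3 library SD below zero, starting fluorescence within 5 deviations, no agonist response on first addition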;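 further: peak minus trough fluorescence over baseline after final BAM8-22 challenge near maximal dose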
Target sequence (Q96LB2 whole entry, looked up): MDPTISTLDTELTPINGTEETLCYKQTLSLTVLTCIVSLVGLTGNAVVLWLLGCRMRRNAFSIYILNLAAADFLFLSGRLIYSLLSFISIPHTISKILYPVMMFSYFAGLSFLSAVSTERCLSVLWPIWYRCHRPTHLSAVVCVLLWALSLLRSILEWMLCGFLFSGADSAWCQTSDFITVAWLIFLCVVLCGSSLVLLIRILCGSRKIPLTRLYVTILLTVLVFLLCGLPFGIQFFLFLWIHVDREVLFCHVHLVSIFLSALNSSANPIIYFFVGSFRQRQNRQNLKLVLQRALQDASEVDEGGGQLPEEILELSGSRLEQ
MrgX1 ag: agonists of human MrgX1 receptor, primary screen, HEK293 cells, Fluo-4 calcium flux. Fluo-4 calcium fluorescence, agonist mode; active compounds read high. Mas-related G-protein coupled receptor member X1 (Homo sapiens), Q96LB2. 310,000 tested, 0.44% active. B-score at 10 µM;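 active means calcium response B-score plate-corrected fluorescence ratio at least 3 library SD, with starting fluorescence B-score inside 5 SD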
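times = overnight plating, then 30 min 37 °C plus 30 min room-temperature dye loading | assay system = stable human MrgX1 HEK293 cell line | input = fifteen thousand cells per well | signal = kinetic calcium dye fluorescence, Fluo-4 NW | dosing = compound delivered in addition one of three | read-out = B-scored fluorescence response ratio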
MrgX1 PAM: positive allosteric modulators of MrgX1, primary screen, HEK293 cells, Fluo-4 calcium flux | 310,000 tested, 0.63% active | FDSS; active compounds read high | AID 588675, 2011 | B-score at 10 µM | Mas-related G-protein coupled receptor member X1 (Homo sapiens), Q96LB2;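 active means plate-corrected calcium response at least 3 library SD above typical, normal starting fluorescence, not activating the receptor alone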;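 further: compound read alongside a low EC10 to EC30 dose of BAM8-22 agonist; peak minus trough fluorescence over baseline measured at the second addition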
RGS4 inh: RGS4 inhibitors, primary screen, cell-based, HEK293 M3R inducible RGS4, calcium flux; Regulator of G-protein signaling 4 (Homo sapiens), P49798; Fluo-4 calcium flux; active compounds read high; triggered by carbachol at its EC20; B-score at 10 µM; 310,000 tested, 0.45% active; AID 463165, 2010;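 active means B-score, a plate-corrected calcium signal, over three deviations above library mean, with baseline fluorescence within five deviations of library mean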;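 further: RGS4 expression induced by doxycycline in cells with stable M3 receptor; B-score is computed from the integrated fluorescence ratio over baseline after carbachol; higher B-score means a larger calcium signal and so more RGS4 inhibition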
Target sequence (P49798 whole entry, looked up): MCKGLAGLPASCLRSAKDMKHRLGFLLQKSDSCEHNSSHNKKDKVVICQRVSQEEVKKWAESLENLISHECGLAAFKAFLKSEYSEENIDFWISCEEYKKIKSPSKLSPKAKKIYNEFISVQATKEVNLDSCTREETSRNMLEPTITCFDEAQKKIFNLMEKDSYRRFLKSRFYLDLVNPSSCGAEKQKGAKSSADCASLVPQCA
MrgX1 allo conf: MrgX1 positive allosteric modulators, duplicate retest, confirmation, HEK293 cells, Fluo-4 calcium flux | 1,200 tested, 13% active | activation (ratio percentage), % at 10 µM | AID 602413, 2012 | shares compounds with MrgX1 PAM | Fluo-4 calcium fluorescence, FDSS;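 active means ratio at least 3 SD above the weak peptide control, stable starting fluorescence, no direct agonism earlier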;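 further: compound followed by low BAM8-22 agonist challenge near EC20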
HEK293 Ca flux: nonspecific calcium signal in parental HEK293, confirmation, counter-screen for MrgX1 antagonist project, parental HEK293 cells, Fluo-4 calcium flux | shares compounds with MrgX1 antagonist | fluorescence ratio F(max-min)/F0 at 10 µM | 4,000 tested, 2% active | Fluo-4 calcium fluorescence, FDSS;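 active means duplicate-averaged calcium fluorescence ratio at least three times the standard deviation of buffer wells, a nonspecific response in parental cells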
HEK293 Ca counter: calcium response in parental HEK293 cells, primary screen, counter-screen for MrgX1 allosteric activator project, cell-based, Fluo-4 calcium flux, duplicate; shares compounds with MrgX1 antagonist; Fluo-4 fluorescence ratio; active compounds read high; fluorescence ratio F(max-min)/F0 at 10 µM; 4,000 tested, 0.4% active; AID 624114, 2012;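 active means calcium fluorescence ratio, averaged over duplicates, at least 3 SD of the buffer-well ratio, meaning a nonspecific response in receptor-free cells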;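 further: untransfected parental HEK293 lacking MrgX1 used as counterscreen for MrgX1 allosteric activators; fluorescence change taken during the second addition on a kinetic imager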
HEK293 Ca cntr2: calcium response in parental HEK293 cells, primary screen, counter-screen for MrgX1 agonist project, cell-based, Fluo-4 calcium flux, duplicate, agonist mode | shares compounds with MrgX1 antagonist | Fluo-4 calcium fluorescence (FDSS); active compounds read high | fluorescence ratio F(max-min)/F0 at 10 µM | 4,000 tested, 8.7% active | AID 624115, 2012;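 active means calcium fluorescence ratio at least three times the spread of buffer wells, meaning a non-specific response in parental cells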
Numbers stand for hits; – = inactive; · = no result given.

SMILES | RGS4 act | MrgX1 antagonist | MrgX1 ag | MrgX1 PAM | RGS4 inh | MrgX1 allo conf | HEK293 Ca flux | HEK293 Ca counter | HEK293 Ca cntr2
CC1CCCN(C(=O)CCNC(=O)Cn2cnc3ccccc3c2=O)C1 (stereo not given) | – | – | – | – | – | · | · | · | ·
CCN(CC)c1ccc(CN(C(=O)c2cccs2)C2CCS(=O)(=O)C2)cc1 (stereo not given) | – | – | – | – | – | · | · | · | ·
Cc1ccsc1/C=N/NC(=O)CC(=O)NCC(C)C | – | – | – | – | – | · | · | · | ·
Cc1cc2c(c(SCC(N)=O)n1)C(=O)OC2 | – | – | – | 6.7 | – | – | – | – | –
COc1ccccc1-n1c(=O)c2c3c(sc2n2c(SC)nnc12)CCC3 | – | – | – | 15 | – | – | – | – | –
O=C(c1ccc(COc2ccc3c(c2)CCC3)o1)N1CCN(c2ccccc2)CC1 | – | – | – | 7.7 | – | – | – | – | –
COc1ccc(-c2nn(-c3ccccc3)cc2C=O)cc1[N+](=O)[O-] | – | – | – | – | – | · | · | · | ·
Nc1nnn(CC(=O)N/N=C/c2cn[nH]c2-c2ccccc2)n1 | – | – | – | – | – | · | · | · | ·
CN(CC(=O)Nc1cccc(Cl)c1)S(=O)(=O)c1ccc2c(c1)n(C)c(=O)c(=O)n2C | – | – | – | – | – | · | · | · | ·
O=C(NCc1ccc(F)cc1)C1CCCN(C(=O)NCc2ccccc2)C1 (stereo not given) | – | – | – | – | – | · | · | · | ·
CN(C)CCN(Cc1ccccc1)S(=O)(=O)c1ccc(-c2ccc(=O)[nH]n2)s1 | – | – | – | 6.6 | – | – | – | – | –
CC1CCCN(S(=O)(=O)c2ccc(C(=O)Nc3nnc(-c4ccccc4Cl)o3)cc2)C1 (stereo not given) | – | – | – | 8.73 | – | – | – | – | –
Cc1cc(C)n(/N=C/c2ccccc2O)c(=O)c1 | – | – | – | – | – | · | · | · | ·
Cn1c(=O)c2c(nc(SCC(=O)NCC3CCCO3)n2Cc2ccc(F)cc2)n(C)c1=O (stereo not given) | – | – | – | – | – | · | · | · | ·
Cc1cccc([C@@H]2[C@@H]3C(=O)N(Cc4ccccc4)C(=O)[C@@H]3[C@]3(C)C(=O)N(c4cccc(Cl)c4)C(=O)N23)c1 | – | – | – | – | – | · | · | · | ·
CC(=O)Nc1ccc(NC(=O)CSc2nnc(-c3ccco3)n2Cc2ccco2)cc1 | – | – | – | 7 | – | – | – | – | –
CN(c1ccccc1)c1nc(N)c([N+](=O)[O-])c(Nc2ccccc2F)n1 | – | – | – | – | – | · | · | · | ·
Cc1onc(-c2c(Cl)cccc2Cl)c1C(=O)NC1CCCCC1 | – | – | – | – | – | · | · | · | ·
CC1CC1C(=O)OCC(=O)Nc1ccccc1Oc1ccccc1 (stereo not given) | – | – | – | 11.9 | – | – | – | – | –
CSCCC(NS(=O)(=O)c1ccccc1F)C(=O)NCc1ccncc1 (stereo not given) | – | – | – | – | – | · | · | · | ·
CC(C)(C)OC(=O)N1CCC(CNC(=O)c2ccc(F)cc2)CC1 | – | – | – | 35 | – | – | – | – | –
COc1ccc(NC2=C(NCCO)C(=O)c3ccccc3C2=O)cc1 | – | – | – | – | – | · | · | · | ·
Cc1ccc(NC(=O)c2ccc(Cl)cc2Cl)cc1O | – | – | – | – | – | · | · | · | ·
CCOc1cc(/C=N/NC(=O)c2ccc(CN3CCOCC3)cc2)ccc1OC | – | – | – | – | – | · | · | · | ·
Cc1ccc(-c2csc3ncnc(NCCC(=O)O)c23)cc1C | – | – | – | 6.73 | – | – | – | – | –
SMILES | RGS4 act | MrgX1 antagonist | MrgX1 ag | MrgX1 PAM | RGS4 inh | MrgX1 allo conf | HEK293 Ca flux | HEK293 Ca counter | HEK293 Ca cntr2
O=C(CNCc1cccc(Cl)c1)N1CCc2ccccc2C1 | – | – | – | – | – | · | · | · | ·
COC(=O)CNC(=O)CSc1nc2sc(-c3ccccc3)cc2c(=O)n1-c1ccccc1 | – | – | – | 10.7 | – | – | – | – | –
CCCCCN1CC(=O)N2[C@@H](Cc3c([nH]c4ccccc34)C2(C)C)C1=O | – | – | – | – | – | · | · | · | ·
CCc1c(C)nc2cc(-c3ccc(OC)c(OC)c3)nn2c1N1CCCC1 | – | – | – | 16.9 | – | – | – | – | –
Cc1nn(C(=O)c2cccs2)c(N)c1-c1ccccc1 | – | – | – | 9.3 | – | – | – | – | –
Fc1ccccc1NC(=S)N(CCN1CCCCC1)Cc1ccco1 | – | – | – | 11 | – | – | – | – | –
CC12CCC(C(=O)Nc3ccc(SC(F)F)cc3)(CC1=O)C2(C)C (stereo not given) | – | – | – | 6.7 | – | – | – | – | –
O=C(c1ccc(Br)cc1)N(c1ccccn1)C1CCCCC1 | – | – | – | 19 | – | – | – | – | –
CC(C)CNS(=O)(=O)c1ccc(CCC(=O)N2CCC(C(N)=O)CC2)cc1 | – | – | – | – | – | · | · | · | ·
COc1ccccc1NC(=O)N1c2ccc(F)cc2CCC1C (stereo not given) | – | – | – | 10 | – | – | – | – | –
CCOc1cc(C)c(Cl)cc1S(=O)(=O)N(CC)CC | – | – | – | 7.5 | – | – | – | – | –
CC(NC(=O)COc1ccccc1Cl)c1ccccc1 (stereo not given) | – | – | – | 7.2 | – | – | – | – | –
OCCOCCn1c(C(CO)Nc2nc(-c3ccccc3Br)cs2)nc2ccccc21 (stereo not given) | – | – | – | – | – | · | · | · | ·
COc1cc(CN2CCc3ccc(NC(=O)CCc4ccccc4OC)cc3C2)ccc1O | – | – | – | – | – | · | · | · | ·
O=C(CCC(=O)N1CCN(c2ccccc2F)CC1)c1ccc(F)cc1 | – | – | – | – | – | · | · | · | ·
CC(=O)/C(=C(/O)c1ccccc1)c1nc2ccccc2[nH]1 | – | – | – | 11.8 | – | – | – | – | –
CC12CCC(=O)N1C(C(=O)Nc1nc3ccc(Cl)cc3s1)CS2 (stereo not given) | – | – | – | 16.2 | – | – | – | – | –
COc1ccc(Cl)cc1N(CC(=O)Nc1cccc(SC)c1)S(C)(=O)=O | – | – | – | 8.3 | – | – | – | – | –
